The text below walks through data of ChEMBL document CHEMBL3797154, “Design and Synthesis of 1-((1,5-Bis(4-chlorophenyl)-2-methyl-1H-pyrrol-3-yl)methyl)-4-methylpiperazine (BM212) and N-Adamantan-2-yl-N'-((E)-3,7-dimethylocta-2,6-dienyl)ethane-1,2-diamine (SQ109) Pyrrole Hybrid Derivatives: Discovery of Potent Antitubercular Agents Effective against …” (J Med Chem, 2016).

Assay [1] has as its system Mycobacterium tuberculosis. The experiment in a line: Antimycobacterial activity against drug-resistant Mycobacterium tuberculosis isolate MDR2 assessed as inhibition of mycobacterial growth incubated for 9 days. It is filed as functional. The method in brief: (§1)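 MIC by HT-SPOTi on Middlebrook 7H10 agar with 0.05% (v/v) glycerol and 10% (v/v) OADC in 96-well format. Compounds dissolved at 50 mg/mL (stock), two-fold serial dilutions, final 500-0.5 µg/mL. Each well spotted with 2 µL early-to-midlog culture (2x10^3 CFU), incubated at 37 °C until distinct spots in control wells. DMSO-only and isoniazid controls; triplicate.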

The subject of assay [2] is Mycobacterium tuberculosis. The experiment in a line: Antimycobacterial activity against drug-resistant Mycobacterium tuberculosis isolate MDR1 assessed as inhibition of mycobacterial growth incubated for 9 days. It is filed as functional. In short, it runs like this:
as §1

The test system of assay [3] is Mycobacterium tuberculosis variant bovis BCG. The experiment in a line: Antimycobacterial activity against Mycobacterium bovis BCG Pasteur ATCC 35734 assessed as inhibition of mycobacterial growth incubated for 24 hrs by MABA method. In kind it is functional. The conditions noted are these: Pasteur ATCC 35734, 24 h. (In general: Alamar Blue is a resazurin reagent that responds to reducing activity.)

In assay [4] the test system is Mycobacterium tuberculosis. The experiment in a line: Antimycobacterial activity against drug-resistant Mycobacterium tuberculosis isolate MDR2 assessed as inhibition of mycobacterial growth at 500 ug/ml incubated for 9 days. It is filed as functional, organism-based. The method in brief: as §1
The test system of assay [5] is Mycobacterium tuberculosis. Put plainly: Antimycobacterial activity against drug-resistant Mycobacterium tuberculosis isolate MDR1 assessed as inhibition of mycobacterial growth at 500 ug/ml incubated for 9 days. It is filed as functional, organism-based. In short, it runs like this: as §1

≈ marks a conversion by molar mass, not a printed value. Calls of active or inactive are those of the source. The calls are words filed in the database; no cut-off is given here. Bounds are passed on as bounds.

By MIC is commonly meant the least concentration at which growth counts as inhibited. `Cc1ccc(CNCc2cc(C)n(-c3ccc(Cl)cc3)c2C)cc1`: the minimum inhibitory concentration (MIC) in assay [1] (isolate MDR2, 216 h) stood at 7.8 µg/mL (≈ 23 µM); in assay [2] (isolate MDR1, 216 h) it was 3.9 µg/mL (≈ 11.5 µM); in assay [3] it was 4 µg/mL (≈ 11.8 µM).

`Cc1cc(CNCCc2ccccc2)c(C)n1-c1ccc(Cl)cc1`: the minimal inhibitory concentration (MIC) stood at 7.8 µg/mL (≈ 23 µM) in assay [1] (isolate MDR2, 216 h); 1.9 µg/mL (≈ 5.61 µM) in assay [2] (isolate MDR1, 216 h); 16 µg/mL (≈ 47.2 µM) in assay [3].

In the case of `Cc1c(CNCc2ccccc2)cc(-c2ccc(Cl)cc2)n1-c1ccc(Cl)cc1`, the MIC in assay [3] amounted to 8 µg/mL (≈ 19 µM).

Regarding `Cc1c(CN2CCN(C)CC2)cc(-c2ccc(Cl)cc2)n1-c1ccc(Cl)cc1`, the minimal inhibitory concentration (MIC) was found to be 16 µg/mL (≈ 38.6 µM) in assay [1] (isolate MDR2, 216 h); 3.9 µg/mL (≈ 9.41 µM) in assay [2] (isolate MDR1, 216 h); 0.78 µg/mL (≈ 1.88 µM) in assay [3].

Consider `Cc1c(CNC2CCCCC2)cc(-c2ccc(Cl)cc2)n1-c1ccc(Cl)cc1`, for which the minimum inhibitory concentration (MIC) in assay [3] stood at 4 µg/mL (≈ 9.68 µM).

Take `Cc1cc(CN2CCN(c3ccccc3)CC2)c(C)n1-c1ccc(Cl)cc1`: the minimal inhibitory concentration (MIC) was more than 125 µg/mL in assay [1] (isolate MDR2, 216 h); 31 µg/mL (≈ 81.6 µM) in assay [2] (isolate MDR1, 216 h); 32 µg/mL (≈ 84.2 µM) in assay [3].

Turning to `NNC(=O)c1ccncc1` [ISONIAZID], the MIC in assay [1] (isolate MDR2, 216 h) came out at 25 µg/mL (≈ 182 µM); in assay [2] (isolate MDR1, 216 h), 10 µg/mL (≈ 72.9 µM).

For the compound `Cc1c(CN2CCN(c3ccccc3)CC2)c(CN2CCN(c3ccccc3)CC2)c(C)n1-c1ccc(Cl)cc1`, the minimum inhibitory concentration (MIC) in assay [1] (isolate MDR2, 216 h) was more than 125 µg/mL; in assay [2] (isolate MDR1, 216 h) it was 62 µg/mL (≈ 112 µM); in assay [3], more than 64 µg/mL.

Consider `Cc1cc(CN2CCN(C3C[C@@H]4CC[C@H]3C4)CC2)c(C)n1-c1ccc(Cl)cc1` (mixture of isomers), for which the minimum inhibitory concentration (MIC) in assay [1] (isolate MDR2, 216 h) is 31 µg/mL; in assay [2] (isolate MDR1, 216 h) it was 3.9 µg/mL; in assay [3] it was 32 µg/mL.

On to `Cc1cccc(-n2c(C)cc(CN3CCN(C4C5CC6CC(C5)CC4C6)CC3)c2C)c1` (stereo not given), for which the MIC in assay [1] (isolate MDR2, 216 h) was determined as 125 µg/mL (≈ 299 µM); in assay [2] (isolate MDR1, 216 h) it was 31 µg/mL (≈ 74.2 µM); in assay [3], 62 µg/mL (≈ 148 µM).

`Cc1cc(CN2CCN(C3CCCCC3)CC2)c(C)n1-c1ccc(Cl)cc1`: the minimal inhibitory concentration (MIC) in assay [1] (isolate MDR2, 216 h) was 62 µg/mL (≈ 161 µM); in assay [2] (isolate MDR1, 216 h) it was 7.8 µg/mL (≈ 20.2 µM); in assay [3] it was 21 µg/mL (≈ 54.4 µM).

Turning to `Cc1cc(CNCc2ccc(Cl)cc2)c(C)n1-c1ccc(Cl)cc1`, the MIC was more than 125 µg/mL in assay [1] (isolate MDR2, 216 h); 31 µg/mL (≈ 86.3 µM) in assay [2] (isolate MDR1, 216 h); 8 µg/mL (≈ 22.3 µM) in assay [3].

Consider `Cc1c(CN2CCN(C34CC5CC(CC(C5)C3)C4)CC2)cc(-c2ccc(Cl)cc2)n1-c1ccc(Cl)cc1`, for which the minimal inhibitory concentration (MIC) in assay [1] (isolate MDR2, 216 h) turned out to be 62 µg/mL (≈ 116 µM); in assay [2] (isolate MDR1, 216 h), 16 µg/mL (≈ 29.9 µM); in assay [3], 2 µg/mL (≈ 3.74 µM).

Turning to `Cc1cc(CNOCc2ccccc2)c(C)n1-c1ccc(Cl)cc1`, the MIC entry in assay [1] is “inactive”. Moreover, in assay [4], the “growth inhibition (GI)” value is “inactive”. In addition, the minimum inhibitory concentration (MIC) in assay [2] (isolate MDR1, 216 h) is 125 µg/mL (≈ 367 µM); in assay [3], more than 64 µg/mL.

On to `Cc1cc(CNCc2ccccc2)c(C)n1-c1ccc(F)cc1`, for which the minimal inhibitory concentration (MIC) in assay [1] (isolate MDR2, 216 h) worked out at 62 µg/mL (≈ 201 µM); in assay [2] (isolate MDR1, 216 h), 7.8 µg/mL (≈ 25.3 µM); in assay [3] it was 13 µg/mL (≈ 42.2 µM).

For `Cc1c(CN2CCN(C3C4CC5CC(C4)CC3C5)CC2)cc(-c2ccc(Cl)cc2)n1-c1ccc(Cl)cc1` (stereo not given), the MIC in assay [1] (isolate MDR2, 216 h) came out at 125 µg/mL (≈ 234 µM); in assay [2] (isolate MDR1, 216 h) it was 125 µg/mL (≈ 234 µM); in assay [3], 64 µg/mL (≈ 120 µM).

On to `Cc1c(CN2CCN(C3CC4CCC3C4)CC2)cc(-c2ccc(Cl)cc2)n1-c1ccc(Cl)cc1` (mixture of isomers), for which the minimal inhibitory concentration (MIC) in assay [3] stood at 64 µg/mL.

Take `Cc1cc(CNC2CCCCC2)c(C)n1-c1ccc(Cl)cc1`: the MIC stood at 16 µg/mL (≈ 50.5 µM) in assay [1] (isolate MDR2, 216 h); 0.5 µg/mL (≈ 1.58 µM) in assay [2] (isolate MDR1, 216 h); 0.4 µg/mL (≈ 1.26 µM) in assay [3].

On to `Cc1cc(CN2CCN(C3C4CC5CC(C4)CC3C5)CC2)c(C)n1-c1ccc(Cl)cc1` (stereo not given), for which the MIC in assay [1] (isolate MDR2, 216 h) stood at 16 µg/mL (≈ 36.5 µM); in assay [2] (isolate MDR1, 216 h) it was 7.8 µg/mL (≈ 17.8 µM); in assay [3] it was 3.3 µg/mL (≈ 7.53 µM).

On to `Cc1c(CN2CCN(c3ccccc3)CC2)cc(-c2ccc(Cl)cc2)n1-c1ccc(Cl)cc1`, for which the MIC in assay [1] (isolate MDR2, 216 h) is more than 125 µg/mL; in assay [2] (isolate MDR1, 216 h), 3.9 µg/mL (≈ 8.19 µM); in assay [3], 2 µg/mL (≈ 4.2 µM).

For `Cc1cc(CNC2C3CC4CC(C3)CC2C4)c(C)n1-c1ccc(Cl)cc1` (stereo not given), the MIC is 125 µg/mL (≈ 339 µM) in assay [1] (isolate MDR2, 216 h); 3.9 µg/mL (≈ 10.6 µM) in assay [2] (isolate MDR1, 216 h); 2 µg/mL (≈ 5.42 µM) in assay [3].

For `Cc1cc(/C=N\OCc2ccccc2)c(C)n1-c1ccc(Cl)cc1`, the MIC in assay [1] (isolate MDR2, 216 h) was more than 125 µg/mL; in assay [2] (isolate MDR1, 216 h), more than 125 µg/mL; in assay [3], more than 64 µg/mL.

Take `CC(C)=CCC/C(C)=C/CNCCNC1C2CC3CC(C2)CC1C3` (stereo not given) [SQ109]: the minimum inhibitory concentration (MIC) in assay [3] is 2 µg/mL (≈ 6.05 µM).

In the case of `Cc1cc(CNCc2ccccc2)c(C)n1-c1ccc(Cl)cc1`, the MIC in assay [1] (isolate MDR2, 216 h) turned out to be 3.9 µg/mL (≈ 12 µM); in assay [2] (isolate MDR1, 216 h) it was 1 µg/mL (≈ 3.08 µM); in assay [3] it was 0.5 µg/mL (≈ 1.54 µM).

Take `Cc1cc(CNOCc2ccccc2)c(C)n1-c1ccc(F)cc1`: the minimal inhibitory concentration (MIC) in assay [1] (isolate MDR2, 216 h) is more than 125 µg/mL; in assay [2] (isolate MDR1, 216 h) it was 62 µg/mL (≈ 191 µM); in assay [3], more than 64 µg/mL.

Regarding `Cc1cc(CN2CCN(C3C4CC5CC(C4)CC3C5)CC2)c(C)n1-c1ccccc1F` (stereo not given), the MIC turned out to be 16 µg/mL (≈ 38 µM) in assay [1] (isolate MDR2, 216 h); 7.8 µg/mL (≈ 18.5 µM) in assay [2] (isolate MDR1, 216 h); 1.3 µg/mL (≈ 3.08 µM) in assay [3].

For the compound `Cc1cc(CN2CCN(C34CC5CC(CC(C5)C3)C4)CC2)c(C)n1-c1ccc(Cl)cc1`, the MIC in assay [1] (isolate MDR2, 216 h) was determined as 125 µg/mL (≈ 285 µM); in assay [2] (isolate MDR1, 216 h) it was 125 µg/mL (≈ 285 µM); in assay [3] it was 16 µg/mL (≈ 36.5 µM).

For `Cc1cc(CN2CCN(C3C4CC5CC(C4)CC3C5)CC2)c(C)n1-c1ccc(C(C)C)cc1` (stereo not given), the MIC in assay [1] (isolate MDR2, 216 h) amounted to 125 µg/mL (≈ 280 µM); in assay [2] (isolate MDR1, 216 h) it was 62 µg/mL (≈ 139 µM); in assay [3], 4 µg/mL (≈ 8.97 µM).

In the case of `Cc1cc(CNCc2ccc(F)cc2)c(C)n1-c1ccc(Cl)cc1`, the minimum inhibitory concentration (MIC) in assay [1] (isolate MDR2, 216 h) turned out to be 16 µg/mL (≈ 46.7 µM); in assay [3], 0.5 µg/mL (≈ 1.46 µM). For the same compound, in assay [2], the MIC entry is “inactive”. In addition, the “growth inhibition (GI)” value in assay [5] was “inactive”.
